Test results from ChEMBL document CHEMBL1138352, “On the intractability of estrogen-related receptor alpha as a target for activation by small molecules” (J Med Chem, 2007).
The source made the active and inactive calls. The rule behind the calls is not given here.

Assays:
[1] = test system: HeLa; assay: Activity at human ERRalpha F272A mutant expressed in HeLa cells assessed as estrogen response element activation at 10 uM after 24 to 30 hrs by luciferase reporter gene assay; type: cell-based
Method in brief: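 HeLa cells transiently co-transfected with an expression vector for human ERRα (F272A point mutant) and a luciferase reporter carrying a triple repeat of the estrogen response element. Cells were exposed to compound, and luciferase activity was read relative to vehicle-treated cells.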

[2] = biological target: T1, Steroid hormone receptor ERR1 (Homo sapiens) (UniProt P11474); assay: Effect on interaction between ERRalpha ligand binding domain and RIP140 at 30 uM by FRET assay
T1 sequence (whole entry): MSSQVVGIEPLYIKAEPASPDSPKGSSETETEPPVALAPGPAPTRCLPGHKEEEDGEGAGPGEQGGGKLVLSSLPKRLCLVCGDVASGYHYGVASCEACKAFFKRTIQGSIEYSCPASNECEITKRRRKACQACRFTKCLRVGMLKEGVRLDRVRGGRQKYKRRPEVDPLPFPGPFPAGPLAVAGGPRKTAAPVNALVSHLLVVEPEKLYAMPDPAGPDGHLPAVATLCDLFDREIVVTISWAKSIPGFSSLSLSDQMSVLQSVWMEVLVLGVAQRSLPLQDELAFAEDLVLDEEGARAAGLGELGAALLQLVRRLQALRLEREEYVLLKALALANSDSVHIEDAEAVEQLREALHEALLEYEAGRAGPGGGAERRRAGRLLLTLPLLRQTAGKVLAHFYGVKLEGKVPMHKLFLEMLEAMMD

[3] = biological target: T2, Estrogen-related receptor gamma (Homo sapiens) (UniProt P62508); assay: Effect on interaction between ERRgamma ligand binding domain and RIP140 by FRET assay
T2 sequence (whole entry): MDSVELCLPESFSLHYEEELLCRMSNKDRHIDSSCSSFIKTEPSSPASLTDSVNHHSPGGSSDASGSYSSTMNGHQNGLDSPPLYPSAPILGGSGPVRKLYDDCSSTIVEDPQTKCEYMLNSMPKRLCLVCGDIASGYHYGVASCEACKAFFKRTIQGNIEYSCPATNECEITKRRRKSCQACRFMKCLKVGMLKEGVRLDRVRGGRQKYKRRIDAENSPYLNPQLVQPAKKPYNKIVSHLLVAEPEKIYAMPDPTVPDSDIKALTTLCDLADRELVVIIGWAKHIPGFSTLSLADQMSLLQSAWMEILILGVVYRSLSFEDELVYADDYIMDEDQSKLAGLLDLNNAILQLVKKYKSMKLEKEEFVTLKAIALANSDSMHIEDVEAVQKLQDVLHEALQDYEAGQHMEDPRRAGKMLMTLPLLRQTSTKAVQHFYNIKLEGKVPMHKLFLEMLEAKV

[4] = biological target: T1, Steroid hormone receptor ERR1 (Homo sapiens); assay: Activity at human ERRalpha expressed in HeLa cells assessed as estrogen response element activation at 50 uM after 24 ro 30 hrs by luciferase reporter gene assay; type: cell-based
Method in brief: (§1)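 HeLa cells were co-transfected with an expression vector for human ERRα (wild type, or the F272A point mutant for line 1) and a luciferase reporter driven by a triple repeat of an estrogen response element. Luciferase activity in compound-exposed cells was compared with vehicle-treated cells.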

[5] = test system: HeLa; assay: Activity at human ERRalpha F272A mutant expressed in HeLa cells assessed as estrogen response element activation after 24 to 30 hrs by luciferase reporter gene assay; type: cell-based; method in brief: as §1

Row | SMILES | Activity [2] | Activity [3] | Activity [4] | Activity [1] | Activity [5]
1 | CN(C)CCc1c[nH]c2ccc(-c3cccc4ccccc34)cc12 | – | – | – | inactive | –
2 | CNC(=O)c1ccc(O)cc1 | inactive | inactive | inactive | – | –
3 | CCCCNC(=O)c1ccc(O)cc1 | inactive | inactive | inactive | – | –
4 | CC(C)c1ccc(/C=N/NC(=O)c2ccc(O)cc2)cc1 | – | – | – | – | inactive
5 | CC(C)/C=N/NC(=O)c1ccc(O)cc1 | inactive | inactive | inactive | – | –
6 | CC(C)CNC(=O)c1ccc(O)cc1 | inactive | inactive | inactive | inactive | –
7 | CCCCCNC(=O)c1ccc(O)cc1 | inactive | inactive | inactive | – | –
8 | C=C(C)CNC(=O)c1ccc(O)cc1 | inactive | inactive | inactive | – | –
9 | CC(C)CCNC(=O)c1ccc(O)cc1 | inactive | inactive | inactive | – | –
10 | CCCCC/C=N/NC(=O)c1ccc(O)cc1 | inactive | inactive | inactive | – | –
11 | CCNC(=O)c1ccc(O)cc1 | inactive | inactive | inactive | – | –
12 | C=C(/C=N/NC(=O)c1ccc(O)cc1)CC | inactive | inactive | inactive | – | –
13 | CCCNC(=O)c1ccc(O)cc1 | inactive | inactive | inactive | – | –

Second part, led by results:

Row | Activity [2] | Activity [3] | Activity [4] | SMILES | Activity [1] | Activity [5]
14 | inactive | inactive | inactive | CCC(C)C(C)/C=N/NC(=O)c1ccc(O)cc1 (configuration not stated) | – | –
15 | inactive | inactive | inactive | CC(C)NC(=O)c1ccc(O)cc1 | – | –
16 | inactive | inactive | inactive | CC/C=N/NC(=O)c1ccc(O)cc1 | – | –
17 | inactive | inactive | inactive | NC(=O)c1ccc(O)cc1 | – | –
18 | inactive | inactive | inactive | C=CCC/C=N/NC(=O)c1ccc(O)cc1 | – | –
19 | inactive | inactive | inactive | CC(C)(C)CNC(=O)c1ccc(O)cc1 | – | –
20 | inactive | inactive | inactive | CCC(C)/C=N/NC(=O)c1ccc(O)cc1 (configuration not stated) | – | –
